Laboratory results: ChEMBL document CHEMBL1142890, “Structure-antibacterial activity of arylcarbonyl- and arylsulfonyl-piperazine 5-triazolylmethyl oxazolidinones” (2007)
In brackets after ≈: the same amount, converted by molar mass.

Tests used:
Enterococcus [1] = assay: Antimicrobial activity against vancomycin-sensitive Enterococcus by agar dilution method; assay type: functional
Method in brief: (§1)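 Agar dilution per CLSI on Mueller-Hinton agar, test agents at 0.12 to 8 µg/ml; test compounds dissolved in 20% water in DMSO, linezolid in 40% water in ethanol, vancomycin in water. Clinical isolates inoculated at final 10^7 CFU/ml, incubated 35 °C for 18 h. MIC = lowest concentration completely inhibiting growth; reported as range across isolates.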

Escherichia coli = assay: Antimicrobial activity against Escherichia coli ATCC 25922; assay type: functional
Haemophilus influenzae = assay: Antimicrobial activity against Haemophilus influenzae; assay type: functional
Staphylococcus [2] = assay: Antimicrobial activity against methicillin-resistant coagulase-negative Staphylococcus by agar dilution method; assay type: functional; method in brief: as §1
Staphylococcus aureus [3] = assay: Antimicrobial activity against methicillin-susceptible Staphylococcus aureus by agar dilution method; assay type: functional; method in brief: as §1
Streptococcus pneumoniae = assay: Antimicrobial activity against Streptococcus pneumoniae by agar dilution method; assay type: functional
Method in brief: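 Agar dilution per CLSI on Mueller–Hinton agar holding drug dilutions from 0.12 to 8 µg/ml. Staphylococci and enterococci tested on plain MH agar, S. pneumoniae on MH agar with 5% sheep blood. Test compounds dissolved in 20% water in DMSO. Inoculum 10⁷ CFU/ml, incubated 35 °C for 18 h. MIC was the lowest concentration giving complete growth inhibition.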

Staphylococcus aureus [4] = assay: Antimicrobial activity against Staphylococcus aureus ATCC 25923 by agar dilution method
Staphylococcus aureus [5] = assay: Antimicrobial activity against methicillin-resistant Staphylococcus aureus by agar dilution method; assay type: functional; method in brief: as §1
Staphylococcus aureus [6] = assay: Antimicrobial activity against Staphylococcus aureus ATCC 25922 in presence of 50% human plasma […]; assay type: functional; details: ATCC 25923, Plasma, in the assay text read “ATCC 25923” for “ATCC 25922”
Method in brief: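 S. aureus ATCC 25923 tested in Mueller–Hinton broth supplemented with 50% human plasma. Test compounds dissolved in 20% water in DMSO. Inoculum 10⁷ CFU/ml, incubated 35 °C for 18 h. MIC was the lowest concentration completely inhibiting growth.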

Moraxella catarrhalis = assay: Antimicrobial activity against Moraxella catarrhalis; assay type: functional
Staphylococcus [7] = assay: Antimicrobial activity against methicillin-susceptible coagulase-negative staphylococcus by agar dilution method; assay type: functional; method in brief: as §1
Enterococcus [8] = assay: Antimicrobial activity against vancomycin-resistant Enterococcus by agar dilution method; assay type: functional; method in brief: as §1

| Compound | MIC (Enterococcus [1]) [µg/mL] | MIC (Escherichia coli) [µg/mL] | MIC (Haemophilus influenzae) [µg/mL] | MIC (Staphylococcus [2]) [µg/mL] | MIC (Staphylococcus aureus [3]) [µg/mL] | MIC (Streptococcus pneumoniae) [µg/mL] | MIC (Staphylococcus aureus [4]) [µg/mL] | MIC (Staphylococcus aureus [5]) [µg/mL] | MIC (Staphylococcus aureus [6]) [µg/mL] | MIC (Moraxella catarrhalis) [µg/mL] | MIC (Staphylococcus [7]) [µg/mL] | MIC (Enterococcus [8]) [µg/mL] |
| --- | --- | --- | --- | --- | --- | --- | --- | --- | --- | --- | --- | --- |
| O=C1O[C@@H](Cn2ccnn2)CN1c1ccc(N2CCN(S(=O)(=O)c3cccs3)CC2)c(F)c1 | 0.5 (≈ 1.02 µM) | ≥ 8 | ≥ 8 | 0.5 (≈ 1.02 µM) | 0.5 (≈ 1.02 µM) | 1 (≈ 2.03 µM) | 1 (≈ 2.03 µM) | 0.5 (≈ 1.02 µM) | > 8 | ≥ 8 | 0.5 (≈ 1.02 µM) | 0.5 (≈ 1.02 µM) |
| O=C(c1ccccc1Cl)N1CCN(c2ccc(N3C[C@H](Cn4ccnn4)OC3=O)cc2F)CC1 | 0.5 (≈ 1.03 µM) | ≥ 8 | ≥ 8 | 0.5 (≈ 1.03 µM) | 0.5 (≈ 1.03 µM) | 4 (≈ 8.25 µM) | 1 (≈ 2.06 µM) | 0.5 (≈ 1.03 µM) | 8 | ≥ 8 | 0.5 (≈ 1.03 µM) | 0.5 (≈ 1.03 µM) |
| O=C(c1ccc(Cl)cc1)N1CCN(c2ccc(N3C[C@H](Cn4ccnn4)OC3=O)cc2F)CC1 | 0.5 (≈ 1.03 µM) | ≥ 8 | ≥ 8 | 0.12 (≈ 0.247 µM) | 0.25 (≈ 0.516 µM) | 1 (≈ 2.06 µM) | 0.5 (≈ 1.03 µM) | 0.25 (≈ 0.516 µM) | 8 | ≥ 8 | 0.12 (≈ 0.247 µM) | 0.5 (≈ 1.03 µM) |
| O=C(c1ccccc1F)N1CCN(c2ccc(N3C[C@H](Cn4ccnn4)OC3=O)cc2F)CC1 | 0.5 (≈ 1.07 µM) | ≥ 8 | ≥ 8 | 0.25 (≈ 0.534 µM) | 0.25 (≈ 0.534 µM) | 1 (≈ 2.13 µM) | 0.5 (≈ 1.07 µM) | 0.25 (≈ 0.534 µM) | 8 | ≥ 8 | 0.25 (≈ 0.534 µM) | 0.5 (≈ 1.07 µM) |
| O=C(c1ccc(F)cc1)N1CCN(c2ccc(N3C[C@H](Cn4ccnn4)OC3=O)cc2F)CC1 | 1 (≈ 2.13 µM) | ≥ 8 | ≥ 8 | 0.5 (≈ 1.07 µM) | 0.5 (≈ 1.07 µM) | 0.5 (≈ 1.07 µM) | 1 (≈ 2.13 µM) | 0.5 (≈ 1.07 µM) | 4 | ≥ 8 | 0.5 (≈ 1.07 µM) | 0.5 (≈ 1.07 µM) |
| O=C(c1ccccc1[N+](=O)[O-])N1CCN(c2ccc(N3C[C@H](Cn4ccnn4)OC3=O)cc2F)CC1 | 2 (≈ 4.04 µM) | ≥ 8 | ≥ 8 | 1 (≈ 2.02 µM) | 1 (≈ 2.02 µM) | 0.5 (≈ 1.01 µM) | 2 (≈ 4.04 µM) | 0.5 (≈ 1.01 µM) | 2 | ≥ 8 | 1 (≈ 2.02 µM) | 1 (≈ 2.02 µM) |
| O=C(c1cccc([N+](=O)[O-])c1)N1CCN(c2ccc(N3C[C@H](Cn4ccnn4)OC3=O)cc2F)CC1 | 0.5 (≈ 1.01 µM) | ≥ 8 | ≥ 8 | 0.25 (≈ 0.505 µM) | 0.25 (≈ 0.505 µM) | 0.25 (≈ 0.505 µM) | 2 (≈ 4.04 µM) | 0.25 (≈ 0.505 µM) | 2 | ≥ 8 | 0.5 (≈ 1.01 µM) | 0.5 (≈ 1.01 µM) |
| Cc1ccccc1C(=O)N1CCN(c2ccc(N3C[C@H](Cn4ccnn4)OC3=O)cc2F)CC1 | 1 (≈ 2.15 µM) | ≥ 8 | ≥ 8 | 0.5 (≈ 1.08 µM) | 0.5 (≈ 1.08 µM) | 1 (≈ 2.15 µM) | 2 (≈ 4.31 µM) | 0.5 (≈ 1.08 µM) | 8 | ≥ 8 | 0.5 (≈ 1.08 µM) | 1 (≈ 2.15 µM) |
| Cc1cccc(C(=O)N2CCN(c3ccc(N4C[C@H](Cn5ccnn5)OC4=O)cc3F)CC2)c1 | 0.5 (≈ 1.08 µM) | ≥ 8 | ≥ 8 | 0.25 (≈ 0.538 µM) | 0.25 (≈ 0.538 µM) | 1 (≈ 2.15 µM) | 0.5 (≈ 1.08 µM) | 0.25 (≈ 0.538 µM) | 8 | ≥ 8 | 0.25 (≈ 0.538 µM) | 0.5 (≈ 1.08 µM) |
| Cc1ccc(C(=O)N2CCN(c3ccc(N4C[C@H](Cn5ccnn5)OC4=O)cc3F)CC2)cc1 | 1 (≈ 2.15 µM) | ≥ 8 | ≥ 8 | 0.5 (≈ 1.08 µM) | 0.5 (≈ 1.08 µM) | 2 (≈ 4.31 µM) | 1 (≈ 2.15 µM) | 0.5 (≈ 1.08 µM) | 8 | ≥ 8 | 0.5 (≈ 1.08 µM) | 0.5 (≈ 1.08 µM) |
| O=C(c1cccc(F)c1)N1CCN(c2ccc(N3C[C@H](Cn4ccnn4)OC3=O)cc2F)CC1 | 0.5 (≈ 1.07 µM) | ≥ 8 | ≥ 8 | 0.5 (≈ 1.07 µM) | 0.25 (≈ 0.534 µM) | 0.5 (≈ 1.07 µM) | 1 (≈ 2.13 µM) | 0.25 (≈ 0.534 µM) | 4 | ≥ 8 | 0.5 (≈ 1.07 µM) | 0.5 (≈ 1.07 µM) |
| O=C(c1ccc([N+](=O)[O-])cc1)N1CCN(c2ccc(N3C[C@H](Cn4ccnn4)OC3=O)cc2F)CC1 | 2 (≈ 4.04 µM) | ≥ 8 | ≥ 8 | 1 (≈ 2.02 µM) | 2 (≈ 4.04 µM) | 1 (≈ 2.02 µM) | 2 (≈ 4.04 µM) | 1 (≈ 2.02 µM) | 4 | ≥ 8 | 1 (≈ 2.02 µM) | 2 (≈ 4.04 µM) |
| O=C1O[C@@H](Cn2ccnn2)CN1c1ccc(N2CCN(S(=O)(=O)c3ccccc3)CC2)c(F)c1 | 2 (≈ 4.11 µM) | ≥ 8 | ≥ 8 | 0.5 (≈ 1.03 µM) | 0.5 (≈ 1.03 µM) | 1 (≈ 2.06 µM) | 2 (≈ 4.11 µM) | 0.5 (≈ 1.03 µM) | 8 | ≥ 8 | 0.5 (≈ 1.03 µM) | 0.5 (≈ 1.03 µM) |
| COc1ccccc1C(=O)N1CCN(c2ccc(N3C[C@H](Cn4ccnn4)OC3=O)cc2F)CC1 | 1 (≈ 2.08 µM) | ≥ 8 | ≥ 8 | 0.25 (≈ 0.52 µM) | 0.5 (≈ 1.04 µM) | 1 (≈ 2.08 µM) | 1 (≈ 2.08 µM) | 1 (≈ 2.08 µM) | 4 | ≥ 8 | 0.25 (≈ 0.52 µM) | 1 (≈ 2.08 µM) |
| O=C(Cc1ccccc1)N1CCN(c2ccc(N3C[C@H](Cn4ccnn4)OC3=O)cc2F)CC1 | 0.5 (≈ 1.08 µM) | ≥ 8 | ≥ 8 | 0.5 (≈ 1.08 µM) | 0.5 (≈ 1.08 µM) | 0.5 (≈ 1.08 µM) | 2 (≈ 4.31 µM) | 0.5 (≈ 1.08 µM) | 4 | ≥ 8 | 0.5 (≈ 1.08 µM) | 1 (≈ 2.15 µM) |
